Test results from ChEMBL document CHEMBL5058577, “EUbOPEN Chemogenomics Library 2 (Multiplex)” (2022).

System: U2OS
Experiment: Multiplex assay against U2OS
Type: toxicity, cell-based
Conditions: human
Procedure, shortened: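 Cells were classed with CellPathfinder machine-learning gating, first as Hoechst high-intensity objects or normal cells, then (normal cells) as healthy, pyknosed or fragmented nuclei, and finally (pyknosed cells) as mitotic or apoptotic. Staining of live cells at seeding used Hoechst33342, BioTracker Green Microtubule Cytoskeleton Dye, MitoTracker Red and Annexin V Alexa Fluor 680, with imaging on a CQ1 microscope at 37°C and 5% CO2 after compound addition. Tubulin, mitochondrial-mass and membrane-permeability phenotypes are per cents of healthy-nucleus cells.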

[1] = 12 h, 1 µM, compound concentration 1 uM, replicate 1
[2] = 12 h, 1 µM, compound concentration 1 uM, replicate 2
[3] = 12 h, 10 µM, compound concentration 10 uM, replicate 1
[4] = 12 h, 10 µM, compound concentration 10 uM, replicate 2
[5] = 24 h, 1 µM, compound concentration 1 uM, replicate 1
[6] = 24 h, 1 µM, compound concentration 1 uM, replicate 2
[7] = 24 h, 10 µM, compound concentration 10 uM, replicate 1
[8] = 24 h, 10 µM, compound concentration 10 uM, replicate 2
[9] = 48 h, 1 µM, compound concentration 1 uM, replicate 1
[10] = 48 h, 1 µM, compound concentration 1 uM, replicate 2
[11] = 48 h, 10 µM, compound concentration 10 uM, replicate 1
[12] = 48 h, 10 µM, compound concentration 10 uM, replicate 2

**Q.** `COC[C@@H](c1ccc(C(F)(F)F)cc1)N1CCN(C2(C)CCN(C(=O)c3c(C)ncnc3C)CC2)C[C@@H]1C.O=C(O)/C=C\C(=O)O` [VICRIVIROC MALEATE] was tested. Which “Population Apoptotic (%)” value [1] did it give?
**A.** 82%

**Q.** What about the “Population Fragmented Nuclei (%)” value [1] of the same compound?
**A.** 34%

**Q.** What about the “Population Healthy Nuclei (%)” value [1] of the same compound?
**A.** 54%

**Q.** And the “Population Hoechst High Intensity Objects (%)” value [1]?
**A.** 4%

**Q.** What about the “Population Membrane Permeable-Phenotype (%)” value [1] of the same compound?
**A.** 8%

**Q.** What about the “Population Mitochondria Different-Phenotype (%)” value [1] of the same compound?
**A.** 4%

**Q.** And the “Population Mitotic Cells (%)” value [1]?
**A.** 17%

**Q.** What about the “Population Normal (%)” value [1] of the same compound?
**A.** 95%

**Q.** And the “Population Pyknosed Nuclei (%)” value [1]?
**A.** 11%

**Q.** What about the “Population Tubulin-Different-Phenotype (%)” value [1] of the same compound?
**A.** 3%

**Q.** What about the “Total Cell Count” value [1] of the same compound?
**A.** 261

**Q.** And the “Population Apoptotic (%)” value [2]?
**A.** 81%

**Q.** And the “Population Fragmented Nuclei (%)” value [2]?
**A.** 21%

**Q.** What about the “Population Healthy Nuclei (%)” value [2] of the same compound?
**A.** 67%

**Q.** And the “Population Hoechst High Intensity Objects (%)” value [2]?
**A.** 2%

**Q.** What about the “Population Membrane Permeable-Phenotype (%)” value [2] of the same compound?
**A.** 11%

**Q.** What about the “Population Mitochondria Different-Phenotype (%)” value [2] of the same compound?
**A.** 14%

**Q.** And the “Population Mitotic Cells (%)” value [2]?
**A.** 18%

**Q.** What about the “Population Normal (%)” value [2] of the same compound?
**A.** 97%

**Q.** What about the “Population Pyknosed Nuclei (%)” value [2] of the same compound?
**A.** 10%

**Q.** And the “Population Tubulin-Different-Phenotype (%)” value [2]?
**A.** 7%

**Q.** And the “Total Cell Count” value [2]?
**A.** 105

**Q.** What about the “Population Apoptotic (%)” value [3] of the same compound?
**A.** 86%

**Q.** What about the “Population Fragmented Nuclei (%)” value [3] of the same compound?
**A.** 26%

**Q.** What about the “Population Healthy Nuclei (%)” value [3] of the same compound?
**A.** 65%

**Q.** What about the “Population Hoechst High Intensity Objects (%)” value [3] of the same compound?
**A.** 1%

**Q.** What about the “Population Membrane Permeable-Phenotype (%)” value [3] of the same compound?
**A.** 13%

**Q.** What about the “Population Mitochondria Different-Phenotype (%)” value [3] of the same compound?
**A.** 3%

**Q.** What about the “Population Mitotic Cells (%)” value [3] of the same compound?
**A.** 13%

**Q.** And the “Population Normal (%)” value [3]?
**A.** 98%

**Q.** What about the “Population Pyknosed Nuclei (%)” value [3] of the same compound?
**A.** 8%

**Q.** And the “Population Tubulin-Different-Phenotype (%)” value [3]?
**A.** 3%

**Q.** And the “Total Cell Count” value [3]?
**A.** 270

**Q.** And the “Population Apoptotic (%)” value [4]?
**A.** 33%

**Q.** What about the “Population Fragmented Nuclei (%)” value [4] of the same compound?
**A.** 28%

**Q.** What about the “Population Hoechst High Intensity Objects (%)” value [4] of the same compound?
**A.** 2%

**Q.** What about the “Population Membrane Permeable-Phenotype (%)” value [4] of the same compound?
**A.** 5%

**Q.** What about the “Population Mitochondria Different-Phenotype (%)” value [4] of the same compound?
**A.** 6%

**Q.** And the “Population Mitotic Cells (%)” value [4]?
**A.** 66%

**Q.** What about the “Population Normal (%)” value [4] of the same compound?
**A.** 97%

**Q.** What about the “Population Pyknosed Nuclei (%)” value [4] of the same compound?
**A.** 6%

**Q.** What about the “Population Tubulin-Different-Phenotype (%)” value [4] of the same compound?
**A.** 6%

**Q.** And the “Total Cell Count” value [4]?
**A.** 91

**Q.** And the “Population Apoptotic (%)” value [5]?
**A.** 77%

**Q.** And the “Population Fragmented Nuclei (%)” value [5]?
**A.** 25%

**Q.** And the “Population Healthy Nuclei (%)” value [5]?
**A.** 67%

**Q.** And the “Population Hoechst High Intensity Objects (%)” value [5]?
**A.** 3%

**Q.** And the “Population Membrane Permeable-Phenotype (%)” value [5]?
**A.** 5%

**Q.** What about the “Population Mitochondria Different-Phenotype (%)” value [5] of the same compound?
**A.** 3%

**Q.** What about the “Population Mitotic Cells (%)” value [5] of the same compound?
**A.** 22%

**Q.** What about the “Population Normal (%)” value [5] of the same compound?
**A.** 96%

**Q.** What about the “Population Pyknosed Nuclei (%)” value [5] of the same compound?
**A.** 7%

**Q.** What about the “Population Tubulin-Different-Phenotype (%)” value [5] of the same compound?
**A.** 2%

**Q.** What about the “Total Cell Count” value [5] of the same compound?
**A.** 301

**Q.** And the “Population Apoptotic (%)” value [6]?
**A.** 93%

**Q.** What about the “Population Fragmented Nuclei (%)” value [6] of the same compound?
**A.** 20%

**Q.** What about the “Population Healthy Nuclei (%)” value [6] of the same compound?
**A.** 64%

**Q.** What about the “Population Hoechst High Intensity Objects (%)” value [6] of the same compound?
**A.** 4%

**Q.** And the “Population Membrane Permeable-Phenotype (%)” value [6]?
**A.** 10%

**Q.** And the “Population Mitochondria Different-Phenotype (%)” value [6]?
**A.** 14%

**Q.** What about the “Population Mitotic Cells (%)” value [6] of the same compound?
**A.** 6%

**Q.** What about the “Population Normal (%)” value [6] of the same compound?
**A.** 95%

**Q.** What about the “Population Pyknosed Nuclei (%)” value [6] of the same compound?
**A.** 15%

**Q.** And the “Population Tubulin-Different-Phenotype (%)” value [6]?
**A.** 10%

**Q.** And the “Total Cell Count” value [6]?
**A.** 111

**Q.** And the “Population Apoptotic (%)” value [7]?
**A.** 80%

**Q.** What about the “Population Fragmented Nuclei (%)” value [7] of the same compound?
**A.** 25%

**Q.** What about the “Population Healthy Nuclei (%)” value [7] of the same compound?
**A.** 68%

**Q.** What about the “Population Hoechst High Intensity Objects (%)” value [7] of the same compound?
**A.** 1%

**Q.** And the “Population Membrane Permeable-Phenotype (%)” value [7]?
**A.** 3%

**Q.** And the “Population Mitochondria Different-Phenotype (%)” value [7]?
**A.** 3%

**Q.** And the “Population Mitotic Cells (%)” value [7]?
**A.** 19%

**Q.** What about the “Population Normal (%)” value [7] of the same compound?
**A.** 98%

**Q.** And the “Population Pyknosed Nuclei (%)” value [7]?
**A.** 6%

**Q.** And the “Population Tubulin-Different-Phenotype (%)” value [7]?
**A.** 2%

**Q.** And the “Total Cell Count” value [7]?
**A.** 326

**Q.** And the “Population Apoptotic (%)” value [8]?
**A.** 83%

**Q.** What about the “Population Membrane Permeable-Phenotype (%)” value [8] of the same compound?
**A.** 4%

**Q.** What about the “Population Mitochondria Different-Phenotype (%)” value [8] of the same compound?
**A.** 2%

**Q.** And the “Population Mitotic Cells (%)” value [8]?
**A.** 16%

**Q.** And the “Population Tubulin-Different-Phenotype (%)” value [8]?
**A.** 7%

**Q.** What about the “Total Cell Count” value [8] of the same compound?
**A.** 99

**Q.** And the “Population Apoptotic (%)” value [9]?
**A.** 78%

**Q.** What about the “Population Fragmented Nuclei (%)” value [9] of the same compound?
**A.** 20%

**Q.** And the “Population Healthy Nuclei (%)” value [9]?
**A.** 68%

**Q.** And the “Population Hoechst High Intensity Objects (%)” value [9]?
**A.** 3%

**Q.** And the “Population Membrane Permeable-Phenotype (%)” value [9]?
**A.** 3%

**Q.** And the “Population Mitochondria Different-Phenotype (%)” value [9]?
**A.** 2%

**Q.** And the “Population Mitotic Cells (%)” value [9]?
**A.** 21%

**Q.** And the “Population Normal (%)” value [9]?
**A.** 96%

**Q.** What about the “Population Pyknosed Nuclei (%)” value [9] of the same compound?
**A.** 10%

**Q.** And the “Population Tubulin-Different-Phenotype (%)” value [9]?
**A.** 1%

**Q.** And the “Total Cell Count” value [9]?
**A.** 416

**Q.** And the “Population Apoptotic (%)” value [10]?
**A.** 93%

**Q.** What about the “Population Fragmented Nuclei (%)” value [10] of the same compound?
**A.** 25%

**Q.** And the “Population Healthy Nuclei (%)” value [10]?
**A.** 62%

**Q.** What about the “Population Hoechst High Intensity Objects (%)” value [10] of the same compound?
**A.** 1%

**Q.** And the “Population Membrane Permeable-Phenotype (%)” value [10]?
**A.** 13%

**Q.** What about the “Population Mitochondria Different-Phenotype (%)” value [10] of the same compound?
**A.** 11%

**Q.** And the “Population Mitotic Cells (%)” value [10]?
**A.** 6%

**Q.** What about the “Population Normal (%)” value [10] of the same compound?
**A.** 98%

**Q.** And the “Population Pyknosed Nuclei (%)” value [10]?
**A.** 11%

**Q.** And the “Population Tubulin-Different-Phenotype (%)” value [10]?
**A.** 10%

**Q.** And the “Total Cell Count” value [10]?
**A.** 142

**Q.** And the “Population Apoptotic (%)” value [11]?
**A.** 80%

**Q.** What about the “Population Fragmented Nuclei (%)” value [11] of the same compound?
**A.** 19%

**Q.** And the “Population Healthy Nuclei (%)” value [11]?
**A.** 70%

**Q.** What about the “Population Hoechst High Intensity Objects (%)” value [11] of the same compound?
**A.** 2%

**Q.** And the “Population Membrane Permeable-Phenotype (%)” value [11]?
**A.** 3%

**Q.** What about the “Population Mitochondria Different-Phenotype (%)” value [11] of the same compound?
**A.** 2%

**Q.** What about the “Population Mitotic Cells (%)” value [11] of the same compound?
**A.** 20%

**Q.** What about the “Population Normal (%)” value [11] of the same compound?
**A.** 97%

**Q.** What about the “Population Pyknosed Nuclei (%)” value [11] of the same compound?
**A.** 9%

**Q.** And the “Population Tubulin-Different-Phenotype (%)” value [11]?
**A.** 1%

**Q.** And the “Total Cell Count” value [11]?
**A.** 437

**Q.** What about the “Population Apoptotic (%)” value [12] of the same compound?
**A.** 93%

**Q.** And the “Population Fragmented Nuclei (%)” value [12]?
**A.** 18%

**Q.** And the “Population Healthy Nuclei (%)” value [12]?
**A.** 68%

**Q.** What about the “Population Hoechst High Intensity Objects (%)” value [12] of the same compound?
**A.** 5%

**Q.** And the “Population Mitochondria Different-Phenotype (%)” value [12]?
**A.** 6%

**Q.** And the “Population Mitotic Cells (%)” value [12]?
**A.** 6%

**Q.** And the “Population Normal (%)” value [12]?
**A.** 94%

**Q.** What about the “Population Pyknosed Nuclei (%)” value [12] of the same compound?
**A.** 12%

**Q.** And the “Population Tubulin-Different-Phenotype (%)” value [12]?
**A.** 6%

**Q.** And the “Total Cell Count” value [12]?
**A.** 140
